In brackets after ≈: the same amount, converted by molar mass.
Tests used:
Escherichia coli [1] = assay: Antimicrobial activity against Escherichia coli at 512 ug/ml after 24 hrs by agar diffusion technique; type: functional; settings: read-out: DIZ
Method in brief: (§1)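 Strains came from a university microbiology department. Inocula were 10⁶ CFU/mL. Mueller-Hinton agar was seeded with culture, poured 3–4 mm thick, and 10 mm cups were bored. Compounds were dissolved in DMF (10 mg/mL stock), diluted, and the solution was placed in the cups. Plates were incubated at 37 °C overnight. Inhibition zone diameter (mm) was read at 24 h.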

Staphylococcus aureus [2] = assay: Antimicrobial activity against Staphylococcus aureus at 4 ug/ml after 24 hrs by agar diffusion technique; type: functional; settings: read-out: DIZ; method in brief: as §1
Staphylococcus aureus [3] = assay: Antimicrobial activity against Staphylococcus aureus at 512 ug/ml after 24 hrs by agar diffusion technique; type: functional; settings: read-out: DIZ; method in brief: as §1
Klebsiella pneumoniae [4] = assay: Antimicrobial activity against Klebsiella pneumoniae at 16 ug/ml after 24 hrs by agar diffusion technique; type: functional; settings: read-out: DIZ; method in brief: as §1
Klebsiella pneumoniae [5] = assay: Antimicrobial activity against Klebsiella pneumoniae after 24 hrs by agar diffusion technique; type: functional; settings: for MIC: Klebsiella pneumoniae, 24 h
Method in brief: (§2)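 Agar cup diffusion on Mueller-Hinton agar seeded from 10⁶ CFU/mL suspensions, with 10 mm cups in a 3–4 mm layer. Compounds were in DMF (10 mg/mL stock) at several concentrations. Plates were incubated at 37 °C and zones measured after 24 h. MIC was taken as the intercept of the plot of log concentration against inhibition zone diameter.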

[6] = Octanol-phosphate buffer partition coefficient, log D at pH 7.4 by spectrophotometry; type: physicochemical
Method in brief: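 Shake-flask method. A 0.2 mg/mL stock was diluted into pH 7.4 phosphate buffer and mixed with an equal volume of n-octanol, phases mutually presaturated and protected from light. Samples were vortexed 3 min, then shaken 5 h at 25 °C. Both phases were assayed by UV at 270–280 nm. D is the molar concentration ratio, octanol to aqueous.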

Pseudomonas aeruginosa [7] = assay: Antimicrobial activity against Pseudomonas aeruginosa at 512 ug/ml after 24 hrs by agar diffusion technique; type: functional; settings: read-out: DIZ; method in brief: as §1
Klebsiella pneumoniae [8] = assay: Antimicrobial activity against Klebsiella pneumoniae at 128 ug/ml after 24 hrs by agar diffusion technique; type: functional; settings: read-out: DIZ; method in brief: as §1
Escherichia coli [9] = assay: Antimicrobial activity against Escherichia coli at 64 ug/ml after 24 hrs by agar diffusion technique; type: functional; settings: read-out: DIZ; method in brief: as §1
Pseudomonas aeruginosa [10] = assay: Antimicrobial activity against Pseudomonas aeruginosa at 64 ug/ml after 24 hrs by agar diffusion technique; type: functional; settings: read-out: DIZ; method in brief: as §1
Staphylococcus aureus [11] = assay: Antimicrobial activity against Staphylococcus aureus at 16 ug/ml after 24 hrs by agar diffusion technique; type: functional; settings: read-out: DIZ; method in brief: as §1
Escherichia coli [12] = assay: Antimicrobial activity against Escherichia coli after 24 hrs by agar diffusion technique; type: functional; settings: for MIC: Escherichia coli, 24 h; method in brief: as §2
Klebsiella pneumoniae [13] = assay: Antimicrobial activity against Klebsiella pneumoniae at 4 ug/ml after 24 hrs by agar diffusion technique; type: functional; settings: read-out: DIZ; method in brief: as §1
Escherichia coli [14] = assay: Antimicrobial activity against Escherichia coli at 4 ug/ml after 24 hrs by agar diffusion technique; type: functional; settings: read-out: DIZ; method in brief: as §1
Klebsiella pneumoniae [15] = assay: Antimicrobial activity against Klebsiella pneumoniae at 64 ug/ml after 24 hrs by agar diffusion technique; type: functional; settings: read-out: DIZ; method in brief: as §1
Staphylococcus aureus [16] = assay: Antimicrobial activity against Staphylococcus aureus at 64 ug/ml after 24 hrs by agar diffusion technique; type: functional; settings: read-out: DIZ; method in brief: as §1
Pseudomonas aeruginosa [17] = assay: Antimicrobial activity against Pseudomonas aeruginosa after 24 hrs by agar diffusion technique; type: functional; settings: for MIC: Pseudomonas aeruginosa, 24 h; method in brief: as §2
Pseudomonas aeruginosa [18] = assay: Antimicrobial activity against Pseudomonas aeruginosa at 128 ug/ml after 24 hrs by agar diffusion technique; type: functional; settings: read-out: DIZ; method in brief: as §1
Staphylococcus aureus [19] = assay: Antimicrobial activity against Staphylococcus aureus after 24 hrs by agar diffusion technique; type: functional; settings: for MIC: Staphylococcus aureus, 24 h; method in brief: as §2
Pseudomonas aeruginosa [20] = assay: Antimicrobial activity against Pseudomonas aeruginosa at 16 ug/ml after 24 hrs by agar diffusion technique; type: functional; settings: read-out: DIZ; method in brief: as §1
Staphylococcus aureus [21] = assay: Antimicrobial activity against Staphylococcus aureus at 128 ug/ml after 24 hrs by agar diffusion technique; type: functional; settings: read-out: DIZ; method in brief: as §1
Pseudomonas aeruginosa [22] = assay: Antimicrobial activity against Pseudomonas aeruginosa at 4 ug/ml after 24 hrs by agar diffusion technique; type: functional; settings: read-out: DIZ; method in brief: as §1
Escherichia coli [23] = assay: Antimicrobial activity against Escherichia coli at 128 ug/ml after 24 hrs by agar diffusion technique; type: functional; settings: read-out: DIZ; method in brief: as §1
Klebsiella pneumoniae [24] = assay: Antimicrobial activity against Klebsiella pneumoniae at 512 ug/ml after 24 hrs by agar diffusion technique; type: functional; settings: read-out: DIZ; method in brief: as §1
Escherichia coli [25] = assay: Antimicrobial activity against Escherichia coli at 16 ug/ml after 24 hrs by agar diffusion technique; type: functional; settings: read-out: DIZ; method in brief: as §1

Structure (SMILES)	zone of inhibition at 512 µg/mL (Escherichia coli [1]) [mm]	zone of inhibition at 16 µg/mL (Klebsiella pneumoniae [4]) [mm]	logMIC (Klebsiella pneumoniae [5])	MIC (Klebsiella pneumoniae [5]) [mg/L]	logD [6]	zone of inhibition at 512 µg/mL (Pseudomonas aeruginosa [7]) [mm]	zone of inhibition at 128 µg/mL (Klebsiella pneumoniae [8]) [mm]	zone of inhibition at 64 µg/mL (Escherichia coli [9]) [mm]	zone of inhibition at 64 µg/mL (Pseudomonas aeruginosa [10]) [mm]	logMIC (Escherichia coli [12])	MIC (Escherichia coli [12]) [mg/L]	zone of inhibition at 4 µg/mL (Klebsiella pneumoniae [13]) [mm]	zone of inhibition at 4 µg/mL (Escherichia coli [14]) [mm]	zone of inhibition at 64 µg/mL (Klebsiella pneumoniae [15]) [mm]	logMIC (Pseudomonas aeruginosa [17])	MIC (Pseudomonas aeruginosa [17]) [mg/L]	zone of inhibition at 128 µg/mL (Pseudomonas aeruginosa [18]) [mm]	logMIC (Staphylococcus aureus [19])	MIC (Staphylococcus aureus [19]) [mg/L]	zone of inhibition at 16 µg/mL (Pseudomonas aeruginosa [20]) [mm]	other results
CCn1cc(C(=O)O)c(=O)c2cc(F)c(N3CCN(CN4N=C(C)CC4=O)CC3)cc21	10	2	0.9	8 (≈ 18.6 µM)	-0.85	18	6	10	3	0	< 1	0	8	3	0.95	9 (≈ 21 µM)	7	1	10 (≈ 23.3 µM)	3	zone of inhibition at 4 µg/mL (Staphylococcus aureus [2]): 0 mm; zone of inhibition at 512 µg/mL (Staphylococcus aureus [3]): 3 mm; zone of inhibition at 16 µg/mL (Staphylococcus aureus [11]): 0 mm; zone of inhibition at 64 µg/mL (Staphylococcus aureus [16]): 7 mm; zone of inhibition at 128 µg/mL (Staphylococcus aureus [21]): 3 mm; zone of inhibition at 4 µg/mL (Pseudomonas aeruginosa [22]): 0 mm; zone of inhibition at 128 µg/mL (Escherichia coli [23]): 10 mm; zone of inhibition at 512 µg/mL (Klebsiella pneumoniae [24]): 11 mm; zone of inhibition at 16 µg/mL (Escherichia coli [25]): 8 mm
CCn1cc(C(=O)O)c(=O)c2cc(F)c(N3CCN(C=O)CC3)cc21 [4-N-FORMYL-1-PIPERAZINYL-NORFLOXACIN]	13	0	2.11	128 (≈ 369 µM)	0.087	13	0	2	7	1.04	11 (≈ 31.7 µM)	0	2	0	0.78	6 (≈ 17.3 µM)	13	0	< 1	2	zone of inhibition at 4 µg/mL (Staphylococcus aureus [2]): 7 mm; zone of inhibition at 512 µg/mL (Staphylococcus aureus [3]): 12 mm; zone of inhibition at 16 µg/mL (Staphylococcus aureus [11]): 8 mm; zone of inhibition at 64 µg/mL (Staphylococcus aureus [16]): 8 mm; zone of inhibition at 128 µg/mL (Staphylococcus aureus [21]): 15 mm; zone of inhibition at 4 µg/mL (Pseudomonas aeruginosa [22]): 0 mm; zone of inhibition at 128 µg/mL (Escherichia coli [23]): 4 mm; zone of inhibition at 512 µg/mL (Klebsiella pneumoniae [24]): 8 mm; zone of inhibition at 16 µg/mL (Escherichia coli [25]): 2 mm
CCn1cc(C(=O)O)c(=O)c2cc(F)c(N3CCN(CN4C(=O)c5cccc6cccc(c56)C4=O)CC3)cc21	13	0	1.81	64 (≈ 121 µM)	-0.9	10	8	0	0	2.11	128 (≈ 242 µM)	0	0	0	2.11	128 (≈ 242 µM)	0	2.11	128 (≈ 242 µM)	0	zone of inhibition at 4 µg/mL (Staphylococcus aureus [2]): 0 mm; zone of inhibition at 512 µg/mL (Staphylococcus aureus [3]): 15 mm; zone of inhibition at 16 µg/mL (Staphylococcus aureus [11]): 0 mm; zone of inhibition at 64 µg/mL (Staphylococcus aureus [16]): 0 mm; zone of inhibition at 128 µg/mL (Staphylococcus aureus [21]): 0 mm; zone of inhibition at 4 µg/mL (Pseudomonas aeruginosa [22]): 0 mm; zone of inhibition at 128 µg/mL (Escherichia coli [23]): 0 mm; zone of inhibition at 512 µg/mL (Klebsiella pneumoniae [24]): 9 mm; zone of inhibition at 16 µg/mL (Escherichia coli [25]): 0 mm
CCn1cc(C(=O)O)c(=O)c2cc(F)c(N3CCN(c4nnc(-c5ccccc5)c(-c5ccccc5)n4)CC3)cc21	0	0	2.71	> 512	-0.072	0	0	0	0	2.71	> 512	0	0	0	2.71	> 512	0	1.81	64 (≈ 116 µM)	0	zone of inhibition at 4 µg/mL (Pseudomonas aeruginosa [22]): 0 mm; zone of inhibition at 128 µg/mL (Escherichia coli [23]): 0 mm; zone of inhibition at 512 µg/mL (Klebsiella pneumoniae [24]): 0 mm; zone of inhibition at 16 µg/mL (Escherichia coli [25]): 0 mm

Reference: ChEMBL document CHEMBL1137764, “Design, synthesis, antibacterial activity and physicochemical parameters of novel N-4-piperazinyl derivatives of norfloxacin” (Bioorg Med Chem, 2009)
